Source: ChEMBL document CHEMBL3085707, “Solution-phase microwave assisted parallel synthesis of N,N'-disubstituted thioureas derived from benzoic acid: biological evaluation and molecular docking studies” (Eur J Med Chem, 2013)
pIC50: −log10 of the molar value. Active and inactive are the calls of the source. The calls are words filed in the database; no cut-off is given here.

Experiments:
Candida tropicalis = assay: Antifungal activity against Candida tropicalis after 24 to 48 hrs by agar well diffusion method; type: functional
How it was run: (§1)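 Agar well diffusion: 20 mL inoculum added to molten potato dextrose agar and pour-plated, with 6 mm wells cut by cork borer after setting. Inhibition zone measured in mm and scored from + (<1 mm) to ++++ (>6 mm). 2% DMSO in screen medium was the negative control; fluconazole and terbinafine were separate positive controls.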

Saccharomyces cerevisiae = assay: Antifungal activity against Saccharomyces cerevisiae after 24 to 48 hrs by agar well diffusion method; type: functional; how it was run: as §1
Aspergillus flavus = assay: Antifungal activity against Aspergillus flavus after 24 to 48 hrs by agar well diffusion method; type: functional; how it was run: as §1
Aspergillus niger = assay: Antifungal activity against Aspergillus niger after 24 to 48 hrs by agar well diffusion method; type: functional; how it was run: as §1
[1] = tested on: Radical scavenging activity; assay: Antioxidant activity assessed as DPPH free radical scavenging activity after 30 mins; type: functional
Urease = Urease (Canavalia ensiformis, UniProt P07374); assay: Inhibition of jack bean urease assessed as ammonia production after 30 mins by indophenol method
How it was run: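 Indophenol (Weatherburn) ammonia read-out. Enzyme (5 U/mL) and test compound in buffer of 100 mM urea, 1 mM EDTA, 10 mM K2HPO4 and 10 mM […] at pH 8.2, incubated 30 min at 37 °C. Phenol and alkali reagents (NaOH, 0.1% active chloride NaOCl) then added; absorbance read by microplate reader. Run in triplicate; thiourea and acetohydroxamic acid as reference inhibitors.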

[2] = tested on: Radical scavenging activity; assay: Antioxidant activity assessed as DPPH free radical scavenging activity at 1 mM after 30 mins; type: functional
[3] = molecular target: Urease (Canavalia ensiformis) (UniProt P07374); assay: Competitive inhibition of jack bean urease by Lineweaver-Burk plot analysis
How it was run: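 Urease kinetics by the Weatherburn method: buffer of 100 mM urea, 1 mM EDTA, 10 mM K2HPO4 and 10 mM […] at pH 8.2, with enzyme at 5 U/mL and inhibitor, incubated 30 min at 37 °C. Inhibitor was used at 0, 0.05 and 0.5 mM. Vmax and Km were taken from Lineweaver-Burk plots.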

Chain of Urease (P07374 whole entry): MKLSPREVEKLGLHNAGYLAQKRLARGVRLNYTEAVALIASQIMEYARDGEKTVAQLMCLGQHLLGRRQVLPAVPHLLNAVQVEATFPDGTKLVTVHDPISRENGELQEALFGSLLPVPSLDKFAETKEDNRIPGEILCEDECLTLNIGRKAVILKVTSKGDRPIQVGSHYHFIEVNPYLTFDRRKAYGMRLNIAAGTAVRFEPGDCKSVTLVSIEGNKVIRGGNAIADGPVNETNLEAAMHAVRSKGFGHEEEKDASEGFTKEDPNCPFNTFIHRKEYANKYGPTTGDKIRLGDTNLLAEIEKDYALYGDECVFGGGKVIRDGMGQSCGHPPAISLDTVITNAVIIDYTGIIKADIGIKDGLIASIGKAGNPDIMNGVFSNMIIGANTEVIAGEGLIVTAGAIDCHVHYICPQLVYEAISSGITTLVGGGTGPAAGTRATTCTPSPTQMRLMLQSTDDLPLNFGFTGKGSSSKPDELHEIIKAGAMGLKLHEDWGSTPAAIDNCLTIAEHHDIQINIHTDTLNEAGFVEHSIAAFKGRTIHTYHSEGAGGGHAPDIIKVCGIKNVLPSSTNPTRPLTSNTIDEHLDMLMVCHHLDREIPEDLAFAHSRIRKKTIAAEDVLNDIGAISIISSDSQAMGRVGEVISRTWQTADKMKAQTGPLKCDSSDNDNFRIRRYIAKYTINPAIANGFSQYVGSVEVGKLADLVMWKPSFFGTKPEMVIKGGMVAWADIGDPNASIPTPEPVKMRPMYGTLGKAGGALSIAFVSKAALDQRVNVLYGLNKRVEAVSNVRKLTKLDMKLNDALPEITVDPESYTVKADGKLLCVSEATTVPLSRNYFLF
Chain of Urease (Canavalia ensiformis) (P07374 whole entry, looked up): as the sequence (P07374 whole entry) above

SMILES | inhibition zone (IZ) (Candida tropicalis) | inhibition zone (IZ) (Saccharomyces cerevisiae) | inhibition zone (IZ) (Aspergillus flavus) | inhibition zone (IZ) (Aspergillus niger) | pIC50 [1] | pIC50 (Urease) | inhibition [2] [%] | inhibition [3]
CN(C/C=C/C#CC(C)(C)C)Cc1cccc2ccccc12 [TERBINAFINE] | 3 mm | 3 mm | 3 mm | 3 mm |  |  |  | 
CCCCc1ccc(NC(=S)NC(=O)c2ccccc2)cc1 | <1 mm | <1 mm | <1 mm | <1 mm | 3.17 | 4.33 |  | 
O=C(NC(=S)Nc1ccc(C(F)(F)F)cc1)c1ccccc1 | 3 mm | 3 mm | 3 mm | 3 mm | 3.94 | 4.91 |  | 
O=C(NC(=S)Nc1cccc(C(F)(F)F)c1)c1ccccc1 | 1 mm | 3 mm | 1 mm | 3 mm |  | 4.40 | 34 | 
O=C(NC(=S)Nc1cccc(F)c1)c1ccccc1 | <1 mm | 1 mm | <1 mm | 1 mm |  | 5.45 | 38 | 
O=C(NC(=S)Nc1ccccc1C(F)(F)F)c1ccccc1 | 3 mm | 1 mm | 3 mm | 1 mm |  | 4.42 | 38 | 
OC(Cn1cncn1)(Cn1cncn1)c1ccc(F)cc1F [FLUCONAZOLE] | 3 mm | 3 mm | 3 mm | 3 mm |  |  |  | 
O=C(NC(=S)NCc1ccccc1Cl)c1ccccc1 | <1 mm | <1 mm | <1 mm | <1 mm |  | 4.45 | 36 | 
Cc1ccc(NC(=S)NC(=O)c2ccccc2)cc1 | 1 mm | 1 mm | 1 mm | 1 mm | 4.63 | 5.21 |  | 
CCCOC(=O)c1cc(O)c(O)c(O)c1 [PROPYL GALLATE] |  |  |  |  | 4.39 |  |  | 
O=C(NC(=S)Nc1cccc(Cl)c1)c1ccccc1 | <1 mm | <1 mm | <1 mm | <1 mm |  | 4.56 | 21 | 
O=C(NC(=S)Nc1cccc(Cl)c1Cl)c1ccccc1 | <1 mm | <1 mm | <1 mm | <1 mm | 4.53 | 4.49 |  | 
NC(N)=S [THIOUREA] |  |  |  |  |  | 4.65 |  | 
O=C(NC(=S)Nc1cc(Cl)ccc1Cl)c1ccccc1 | <1 mm | <1 mm | <1 mm | <1 mm | 4.51 | 5.34 |  | 
Cc1cc(C)c(NC(=S)NC(=O)c2ccccc2)c(C)c1 | 1 mm | <1 mm | 1 mm | <1 mm |  | 5.09 | 24 | 
O=C(NC(=S)Nc1ccc(Cl)cc1)c1ccccc1 | 1 mm | 1 mm | 1 mm | 1 mm | 3.58 | 4.45 |  | 

SMILES | inhibition zone (IZ) (Candida tropicalis) | inhibition zone (IZ) (Saccharomyces cerevisiae) | inhibition zone (IZ) (Aspergillus flavus) | inhibition zone (IZ) (Aspergillus niger) | pIC50 [1] | pIC50 (Urease) | inhibition [2] [%] | inhibition [3]
O=C(NC(=S)Nc1cc(Cl)cc(Cl)c1)c1ccccc1 | <1 mm | <1 mm | <1 mm | <1 mm | 4.57 | 4.74 |  | 
O=C(NC(=S)Nc1c(Cl)c(Cl)cc(Cl)c1Cl)c1ccccc1 | 3 mm | 3 mm | 3 mm | 3 mm |  | 4.13 | 31 | 
COc1cccc(NC(=S)NC(=O)c2ccccc2)c1 | 3 mm | 3 mm | 3 mm | 3 mm | 3.09 | 4.89 |  | 
O=C(NC(=S)Nc1ccccc1Cl)c1ccccc1 | <1 mm | <1 mm | <1 mm | <1 mm |  | 4.39 | 26 | 
O=C(NC(=S)Nc1ccc(F)cc1)c1ccccc1 | 3 mm | 3 mm | 3 mm | 3 mm |  | 4.39 | 31 | 
O=C(NC(=S)Nc1ccccc1)c1ccccc1 [N-(PHENYLCARBAMOTHIOYL)BENZAMIDE] | inactive | inactive | inactive | inactive | 3.11 | 4.85 |  | 
O=C(NC(=S)Nc1ccc(Cl)c(Cl)c1)c1ccccc1 | <1 mm | <1 mm | <1 mm | <1 mm | 4.15 | 5.26 |  | 
O=C(NC(=S)Nc1c(Cl)cccc1Cl)c1ccccc1 | 1 mm | 1 mm | 1 mm | 1 mm |  | 5.37 | 29 | 
O=C(NC(=S)NC1CCCCC1)c1ccccc1 | <1 mm | <1 mm | <1 mm | <1 mm |  | 4.27 | 28 | 
O=C(NC(=S)Nc1ncccn1)c1ccccc1 | inactive | <1 mm | inactive | <1 mm | 3.56 | 5.09 |  | 
O=C(NC(=S)NCc1ccccc1)c1ccccc1 | inactive | inactive | inactive | inactive |  | 4.56 | 22 | 
O=C(NC(=S)Nc1c(Cl)cc(Cl)cc1Cl)c1ccccc1 | 3 mm | 3 mm | 3 mm | 3 mm |  | 5.78 | 19 | Active
COc1ccc(O)c(C(C)(C)C)c1.COc1ccc(O)cc1C(C)(C)C [BUTYLATED HYDROXYANISOLE] |  |  |  |  | 4.55 |  |  | 
Cc1cccc(NC(=S)NC(=O)c2ccccc2)c1C | <1 mm | <1 mm | <1 mm | <1 mm |  | 5.50 | 27 | 
O=C(NC(=S)Nc1ccc(Cl)cc1Cl)c1ccccc1 | 1 mm | 3 mm | 1 mm | 3 mm | 3.62 | 4.88 |  | 
